# In ChEMBL document CHEMBL3272228, “Antimalarial activity of some novel derivatives of 2,4-diamino-5(p-chlorophenyl)-6-ethylpyrimidine (pyrimethamine)” (J Med Chem, 1976):
# The source made the active and inactive calls. The calls are words filed in the database; no cut-off is given here.
# Assays:
# [1] = tested on: Plasmodium berghei; experiment: Antimalarial activity against Plasmodium berghei KBG13 infected in mouse assessed as minimum dose required for activity; format: functional; conditions: for minimal effective dose: read-out: MED
# How it was run: (§1)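 P. berghei strain KBG 13 in mice, groups of five treated, doses up to 640 mg/kg. Scored as increase in mean survival time in days over controls and as cured/treated. Reported values are the lowest dose giving any cure and the lowest dose showing activity.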
# [2] = tested on: Plasmodium berghei; experiment: Antimalarial activity against Plasmodium berghei KBG13 infected in mouse assessed as disease cures at 640 mg/kg; format: functional, organism-based; parameters: dose 640 mg/kg; how it was run: as §1
# [3] = tested on: Plasmodium berghei; experiment: Antimalarial activity against Plasmodium berghei KBG13 infected in mouse assessed as minimum dose required for disease cures; format: functional; how it was run: as §1
# [4] = tested on: Plasmodium berghei; experiment: Antimalarial activity against Plasmodium berghei KBG13 infected in mouse assessed as increase in host mean survival time at minimum dose; format: functional
# How it was run: (§2)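 Mice infected with Plasmodium berghei strain KBG 13. Five mice per dose group, with doses up to 640 mg/kg. Read-out is the increase in mean survival time in days, with cured/treated counts recorded. The minimum active dose is the lowest dose showing activity, and survival gain is also reported at that dose.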
# [5] = tested on: Plasmodium gallinaceum; experiment: Antimalarial activity against Plasmodium gallinaceum infected in chicks assessed as increase in host survival time at 100 to 160 mg/kg; format: functional; conditions: dose mg/kg 100-160
# How it was run: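 Chicks infected with Plasmodium gallinaceum, in limited testing at doses of 100-160 mg/kg. Activity is expressed as T/C in days of survival at the respective dose levels.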
# [6] = tested on: Plasmodium gallinaceum; experiment: Antimalarial activity against Plasmodium gallinaceum infected in chicks assessed as increase in host survival at 120 mg/kg; format: functional, organism-based; parameters: dose 120 mg/kg
# How it was run: (§3)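 P. gallinaceum in chicks given doses of 100–160 mg/kg. Activity is expressed as T/C, the increase in survival time in days.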
# [7] = tested on: Plasmodium berghei; experiment: Antimalarial activity against Plasmodium berghei KBG13 infected in mouse assessed as increase in host mean survival time at 640 mg/kg; format: functional; how it was run: as §2
# [8] = tested on: Mus musculus; experiment: Toxicity in mouse infected with Plasmodium berghei KBG13 assessed as animal death at 640 mg/kg; format: organism-based; parameters: dose 640 mg/kg; conditions: in vivo
# [9] = species: Mus musculus; experiment: Toxicity in mouse infected with Plasmodium berghei KBG13 assessed as animal death at 2 times minimum curative dose; format: organism-based; conditions: in vivo
# [10] = species: Mus musculus; experiment: Toxicity in mouse infected with Plasmodium berghei KBG13 assessed as animal death at 4 times minimum curative dose; format: organism-based; conditions: in vivo
# [11] = tested on: Plasmodium gallinaceum; experiment: Antimalarial activity against Plasmodium gallinaceum infected in chicks assessed as increase in host survival; format: functional, organism-based; how it was run: as §3
SMILES,Activity [2],minimal effective dose [1] [mg/kg],MCD [3] [mg/kg],MST [4] [days],also measured
C/C(=N\NC(=N)N)c1nc(N)nc(N)c1-c1ccc(Cl)cc1,inactive,–,–,–,Activity [1]: inactive; Activity [3]: inactive; Activity [4]: inactive
COC(C)(OC)c1nc(N)nc(N)c1-c1ccc(Cl)cc1,Active,40,320,4.5,MST [5]: 5.4 days
CC(N)c1nc(N)nc(N)c1-c1ccc(Cl)cc1 (configuration not stated),inactive,–,–,–,Activity [1]: inactive; Activity [3]: inactive; Activity [4]: inactive
C/C(c1nc(N)nc(N)c1-c1ccc(Cl)cc1)=[N+](\C)[O-],–,160,640,3.1,Activity [6]: inactive
C/C(=N/N)c1nc(N)nc(N)c1-c1ccc(Cl)cc1,–,160,–,8.4,MST [7]: 14.8 days
CC(O)c1nc(N)nc(N)c1-c1ccc(Cl)cc1 (racemic),Active,80,–,4.7,MST [5]: 5.4 days
CN/N=C(\C)c1nc(N)nc(N)c1-c1ccc(Cl)cc1,–,–,–,–,Activity [1]: inactive; Activity [3]: inactive; Activity [8]: Toxic; Activity [4]: inactive
CCc1nc(N)nc(N)c1-c1ccc(Cl)cc1 [PYRIMETHAMINE],–,–,40,–,Activity [9]: Toxic
C/C(=N\N(C)C)c1nc(N)nc(N)c1-c1ccc(Cl)cc1,–,40,320,3.8,Activity [8]: Toxic
CC(=O)NC(C)c1nc(N)nc(N)c1-c1ccc(Cl)cc1 (racemic),inactive,–,–,–,Activity [1]: inactive; Activity [3]: inactive; Activity [4]: inactive
CCOC(C)(OCC)c1nc(N)nc(N)c1-c1ccc(Cl)cc1,Active,20,160,3.5,Activity [10]: Non-toxic; MST [5]: 5.4 days
CC(=O)c1nc(N)nc(N)c1-c1ccc(Cl)cc1,–,80,320,5.9,Activity [8]: Toxic
CCN(CC)CCCC(C)NC(C)c1nc(N)nc(N)c1-c1ccc(Cl)cc1 (configuration not stated),–,–,–,–,Activity [11]: inactive
C/C(=N/O)c1nc(N)nc(N)c1-c1ccc(Cl)cc1,–,160,–,3.4,MST [7]: 5.4 days
